bIAP activator – intestinal alkaline phosphatase (bovine) activation | purified bovine IAP, CDP-star luminescence, 30 min; hits give high values; fold of DMSO-control signal, blank-subtracted | activation factor at 20 µM | 200,000 tested, 0.17% active | AID 1016;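 active = activation factor of 2 or more at 20 µM, a signal rise over negative controls twice the positive control's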
bIAP inhibitor – intestinal alkaline phosphatase (bovine) inhibition; 190,000 tested, under 10 active; purified bovine IAP, CDP-star luminescence, 30 min; inhibition, % at 20 µM;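 active = over 50% inhibition of intestinal alkaline phosphatase at 20 µM in the single-dose screen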
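Incubation: 30 min reaction at room temperature / Material: purified bovine intestinal alkaline phosphatase (IAP) enzyme / Input: enzyme at 1/65,000,000 dilution / Dosing: 20 µM single dose / Signal: CDP-star luminescence signal / Reagent: CDP-star chemiluminescent phosphatase substrate, 30 µM final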
hIAP act – human IAP activation | P09923 | purified human IAP, CDP-Star luminescence, 30 min; hits give high values; 1 = vehicle-only enzyme, 0 = enzyme-free background | activation factor at 10 µM | 330,000 tested, 0.16% active | AID 2524;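 active = activation factor of the enzyme at least 2-fold when tested at 20 µM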
Target sequence (P09923 whole entry, looked up): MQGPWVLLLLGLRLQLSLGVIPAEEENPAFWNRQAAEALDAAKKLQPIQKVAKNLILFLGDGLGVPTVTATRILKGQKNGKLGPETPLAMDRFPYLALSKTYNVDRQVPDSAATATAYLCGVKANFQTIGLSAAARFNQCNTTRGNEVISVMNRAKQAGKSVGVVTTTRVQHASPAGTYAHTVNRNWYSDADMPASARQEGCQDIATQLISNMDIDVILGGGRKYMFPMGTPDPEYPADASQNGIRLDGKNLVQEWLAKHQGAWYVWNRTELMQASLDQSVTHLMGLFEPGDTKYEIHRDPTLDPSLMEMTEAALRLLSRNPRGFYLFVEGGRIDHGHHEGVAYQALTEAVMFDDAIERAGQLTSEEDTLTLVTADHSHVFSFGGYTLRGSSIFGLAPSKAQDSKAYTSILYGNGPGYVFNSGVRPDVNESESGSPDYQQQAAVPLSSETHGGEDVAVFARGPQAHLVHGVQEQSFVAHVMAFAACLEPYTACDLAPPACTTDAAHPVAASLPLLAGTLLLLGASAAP
mIAP block – blocks mouse intestinal alkaline phosphatase; purified mouse IAP, CDP-Star luminescence, 30 min; 330,000 tested, 0.2% active; inhibition, % at 10 µM;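 active = inhibition of at least 40% at 10 µM in the primary screen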;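 also: plate controls were DMSO with enzyme for no effect and no enzyme wells for full effect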
mIAP activ – mouse IAP activation. muIAP, CDP-Star luminescence, 30 min; hits give high values; 1 = vehicle-only enzyme signal, 0 = enzyme-free wells. activation factor at 10 µM. 330,000 tested, 0.24% active. AID 2805;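 active = activation factor of at least 2 at 20 µM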
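System: mouse IAP enzyme. Reagent: CDP-Star chemiluminescent phosphatase substrate. Benchmarks: DMSO wells, no-enzyme wells. Times: 30 min enzyme-substrate-compound incubation at room temperature. Detection: luminescence from enzymatic CDP-Star hydrolysis. Doses: test compounds delivered from DMSO solution.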
hIAP block – human IAP inhibition; inhibition, % at 10 µM; 330,000 tested, 0.12% active; purified IAP, CDP-Star luminescence, 30 min; P09923;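 active = inhibition reaching a set limit with compound at 10 µM in the primary screen, cut at about 35% in these data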;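 also: plate controls were DMSO wells with enzyme for no effect and no-enzyme buffer wells for full effect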
hIAP act confirm – human IAP activation confirmation; purified IAP, CDP-Star luminescence, 30 min; hits give low values; 880 tested, 10% active; activation (%Activity, negative = activation), % at 8.3 µM; shares compounds with hIAP act;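 active = at least twofold enzyme activation in any of six single-dose repeats, which the averaged readout prints as negative percent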
Active calls of the source: *; i = inactive; . = no result given. In the library only some 0.72% were active in any assay of this set; here they are far more common.

SMILES	bIAP activator	bIAP inhibitor	hIAP act	mIAP block	mIAP activ	hIAP block	hIAP act confirm
O=C(OCCOc1ccccc1F)c1cccc(S(=O)(=O)N2CCOCC2)c1	.	.	0.91	6	0.94	10	.
Cc1ccc(OC(F)F)c(NC(=O)Nc2cccc(C(F)(F)F)c2)c1	0.7	28	1	-106	2.1*	-2	.
COc1ccc(F)cc1S(=O)(=O)n1nc(C)cc1C	.	.	0.6	2	0.97	40*	-62
CCCOc1ccc(C(=O)NNC(=S)NC(C)=O)cc1	1.7	-68	2.2*	10	0.9	-118	-13
C=CCn1c(CSc2nc3ccccc3s2)nnc1SCC(=O)NCc1ccccc1	1.1	-10	0.91	-2	1	9	.
CC(NC(=O)c1ccc2nc[nH]c2c1)c1ccccc1 (configuration not stated)	1.1	-11	2.4*	4	0.96	-139	-4
Cc1ccc(S(=O)(=O)NC(CC(=O)NCC2CCCO2)c2ccco2)cc1 (configuration not stated)	1	2	0.61	-15	1.1	39*	-3
CC(C)(C)c1ccc(C(=O)Nc2ncn[nH]2)cc1	1.2	-21	1.6	-7	1.1	-57	.
O=C(CSc1nnc(Cc2ccccc2)n1-c1ccccc1)NNC(=O)Cc1ccccc1	1.6	-61	2.1*	0	1	-114	-46
S=C(NCc1cccnc1)Nc1cccc(Cl)c1	0.9	11	1	-14	1.1	-4	.
COc1ccc(NC(=O)Nc2cccc(OC)c2)cc1	.	.	0.95	-66	1.7	5	.
COc1ccccc1CCNC(=O)C1CCN(c2nnc(C)c3c(C)n(-c4ccc(C)cc4)nc23)CC1	.	.	2.3*	-25	1.3	-132	31
Cc1cccc(-n2cnc(C(=O)NNC(=S)Nc3ccc(Cl)cc3)c2)n1	1.2	-18	2*	15	0.85	-102	1
Cc1ccc(OCC(=O)Nc2cccc(O)c2)cc1C	1	-4	0.95	6	0.94	5	.
COC(=O)c1ccccc1-c1c2ccc(=N)cc-2oc2cc(N)ccc12	.	.	0.62	-30	1.3	38*	35
COc1ccc(OC)c(CN2CCC(CNC(=O)Nc3cccc(Cl)c3)CC2)c1	1.5	-55	1.4	-96	2	-41	.
C=CCN1C(=O)C2(NNc3ccccc3O2)c2ccccc21 (configuration not stated)	3.9*	-286	6.7*	-6	1.1	i	-93*
CC1(C)C[C@@H](O)CC2(C1)C[C@]1(C)CC(O)[C@H]2C(C)(C)C1 (some centres not stated)	.	.	2.1*	6	0.94	-105	-93*
COc1ccc(CC(=O)NNC(=O)c2cc(C)[nH]n2)cc1	.	.	1.4	21	0.79	-43	.
COC(=O)C(Cc1ccc(O)cc1)NC(=O)CCc1nc2ccccc2s1 (configuration not stated)	.	.	1.1	9	0.91	-8	.
CC1=NN(c2nc3ccccc3[nH]2)C(=O)/C1=C/N(C)C	1.1	-15	2.3*	-6	1.1	-128	-57*
COc1ccc(CCNC(=O)c2cc(-c3ccc(C)cc3O)n[nH]2)cc1OC	1.5	-50	2.1*	-46	1.5	-115	-63
CN(C)c1cc(N/N=C/c2ccc(Cl)cc2)nc(N(C)C)n1	1	1	.	.	.	.	.
CCN(C(=O)CSc1ncccn1)C1CCS(=O)(=O)C1 (configuration not stated)	.	.	1	1	0.99	-1	.
O=C(c1ccc(Cl)cc1)N(Cc1cccs1)C1CCS(=O)(=O)C1 (configuration not stated)	1	1	1	-1	1	-2	.
SMILES	bIAP activator	bIAP inhibitor	hIAP act	mIAP block	mIAP activ	hIAP block	hIAP act confirm
COc1ccc(OC)c(S(=O)(=O)n2nnc3ccccc32)c1	0.9	6	0.63	4	0.96	37*	-54
COc1ccc(CC(=O)NNC2=Nc3cccc4cccc2c34)cc1	.	.	2.2*	-6	1.1	-119	12
CCOC(=O)C1=C(C)N(CCCC(=O)O)C(=O)NC1c1cccc(OC)c1 (configuration not stated)	.	.	1	8	0.92	-1	.
Cc1ccc(C(=O)NNC(=S)NC(=O)c2ccccc2)cc1	.	.	0.94	7	0.93	6	.
CCCCN1C(=O)C2(NNc3ccccc3O2)c2ccccc21 (configuration not stated)	2.7*	-169	0.76	5	0.95	24	.
Cc1ccccc1NC(=S)NCCSc1ccc(Cl)cc1	0.4	.	1.1	-97	2	-13	.
